Measured values from different studies.
Protocols differ between the studies behind these lines.
Target: Mitogen-activated protein kinase 11 (MAPK11, Homo sapiens, UniProt Q15759)
Method: competition with immobilised ligand

Structure (SMILES)	effect on	concentration	remaining binding
CCN1CCN(Cc2ccc(C(=O)Nc3ccc(C)c(Oc4ccc5c(c4)CC(=O)N5)c3)cc2C(F)(F)F)CC1	binding	1 µM	7%
N#Cc1ccccc1CSc1nnc2c(n1)[nH]c1ccccc12	binding	10 µM	94%
CN(C)c1ncnc(-c2ccc3nc(Nc4cc(CN5CCN(C(=O)CC(F)(F)F)CC5)ccn4)[nH]c3c2)c1Cl	cell-free assay	1 µM	97%
O=C(Nc1c[nH]nc1C(=O)NC1CCNCC1)c1cc(F)cc(F)c1	binding	1 µM	97%
C[C@@H]1CN(c2cc(-c3n[nH]c4ccc(OC5(C)CC5)cc34)ncn2)C[C@H](C)O1	cell-free assay	0.1 µM	89%
COc1cnc(Nc2cccc(S(N)(=O)=O)c2)nc1N1CCN(c2ccccc2)CC1	binding	1 µM	100%
CCS(=O)(=O)c1cc2cc(C[C@@](O)(CC(C)(C)c3ccc(F)cc3C(N)=O)C(F)(F)F)[nH]c2cn1	cell-free assay	1 µM	100%
O=C(c1ccc(Nc2ncc(Cl)c(-c3cc4ccccc4s3)n2)cc1)N1CCC(N2CCCC2)CC1	binding	1 µM	82%
COc1ccnn2ncc(-c3ccnc(N(C)C)n3)c12	binding	1 µM	92%
C=CC(=O)N1CCC(C(=O)NCC(=O)N2CCN(c3nc(-c4cnc(N)nc4C(F)F)nc(N4CCOCC4)n3)CC2)CC1	binding	1 µM	89%
CN(C)c1nccc(-c2cnn3ncccc23)n1	binding	1 µM	100%
C[C@@H]1CN(c2ccc3ncc(-c4ccc5[nH]nc(C6CC6)c5c4)n3n2)C[C@H](C)O1	binding	50 nM	100%
COc1cc(-c2cn(C3CCc4ccccc4N(CC(F)(F)F)C3=O)nn2)ccc1-n1ccc(C)n1 (stereo not shown)	cell-free assay	1 µM	82%
C[C@H]1CCN(c2nccc(-c3cnn4ncccc34)n2)C1	binding	1 µM	55%
O=C(NCCCN1CCOCC1)c1ccc(Nc2nccc(-c3cc4ccccc4s3)n2)cc1	binding	1 µM	98%
O=C(N[C@H]1CCCCC/C=C\C2C[C@@]2(C(=O)O)NC(=O)[C@@H]2C[C@@H](Oc3ccncc3)CN2C1=O)OC1CCCC1 (stereo partly shown)	binding	1 µM	100%
Cc1cnn2ncc(-c3ccnc(N(C)C)n3)c2c1	binding	1 µM	100%
O=C(NCCCN1CCOCC1)c1ccc(Nc2ncc(Cl)c(-c3ccc(Cl)s3)n2)cc1	binding	1 µM	98%
NS(=O)(=O)c1cc(NC(=O)C2(c3ccccc3Cl)CC2)ccc1Oc1cccc(Cl)c1	cell-free assay	1 µM	68%
c1cnn2ncc(-c3ccnc(N4CCC45COC5)n3)c2c1	binding	1 µM	100%
CC(=O)N1CCC(c2ccc(C(=O)NC3=NCCN3)cc2C(F)(F)F)CC1	cell-free assay	1 µM	98%
c1cncc(-c2cccc(Nc3nccc(NC4CCCCC4)n3)c2)c1	binding	10 µM	89%
